The term IC50 denotes the concentration that gives 50% inhibition. A high value points to weaker potency in that assay.

What all share (type): biochemical
For experiment [1], the target named is T1, human TDP1 (Homo sapiens, UniProt Q9NUW8). The experiment in a line: Mechanism of inhibition, substrate/inhibitor matrix. The method, boiled down:
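Full-length TDP1 was preincubated with test compound on ice for 1 h. Then eosin/TAMRA FRET substrate was added, […] twofold dilutions from 2.25 to 0.035 μM, with three inhibitor levels plus a no-inhibitor control. Final TDP1 was 500 pM in PBS pH 8.0 buffer. Eosin fluorescence (ex 525/em 545 nm) was read over about 1 h at 28 °C. Rate versus substrate data were fitted to competitive, noncompetitive (pure and mixed) and uncompetitive models, with the best fit chosen by Akaike's Information Criterion.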

Experiment [2] deals with T1, human TDP1. The experiment in a line: Reversibility of inhibition by preincubation and rapid dilution. The note with it: for Recovery of the uninhibited control rate: after preincubation with compound for 1 h, rapid dilution; for Reversibility of inhibition: preincubation at 10X IC50 for 1 h, 100-fold dilution.
In experiment [3] the target is T1, human TDP1. The experiment in a line: Continuous FRET assay, IC50 determination of inhibitors of TDP1.
[4] abbreviates: 500 pM TDP1, 1.5 μM FRET substrate, 1 h preincubation.

Entries after “also recorded” stand apart in the source; their conditions may differ. Where two headings read alike, the source gives them in different places.

T1 sequence (Q9NUW8 whole entry): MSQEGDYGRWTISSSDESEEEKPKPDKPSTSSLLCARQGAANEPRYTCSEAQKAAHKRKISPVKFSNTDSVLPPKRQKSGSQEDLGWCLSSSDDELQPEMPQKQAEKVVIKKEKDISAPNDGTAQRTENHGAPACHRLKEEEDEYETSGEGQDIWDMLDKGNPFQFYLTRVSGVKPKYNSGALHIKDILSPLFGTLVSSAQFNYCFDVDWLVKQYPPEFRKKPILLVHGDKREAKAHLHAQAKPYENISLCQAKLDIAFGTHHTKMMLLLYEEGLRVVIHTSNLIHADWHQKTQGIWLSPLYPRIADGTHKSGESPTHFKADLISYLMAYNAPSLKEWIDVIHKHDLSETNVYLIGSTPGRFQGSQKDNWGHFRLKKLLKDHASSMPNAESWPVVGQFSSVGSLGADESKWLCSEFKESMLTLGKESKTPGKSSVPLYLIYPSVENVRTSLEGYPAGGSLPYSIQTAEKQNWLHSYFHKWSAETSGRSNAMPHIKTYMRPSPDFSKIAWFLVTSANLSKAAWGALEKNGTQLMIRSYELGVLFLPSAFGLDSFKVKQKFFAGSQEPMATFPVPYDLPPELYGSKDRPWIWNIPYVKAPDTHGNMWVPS

`CC(C)=CCC12OC1(O)C(=O)c1c(O)cccc1C2=O` (centres unmarked) [2,3-epoxy-8-hydroxy-lapachol]: the “Mechanism of inhibition” value on human TDP1 [1] (inhibitor at 0, 6.6, 20 and 60 μM, Akaike's Information Criterion) is reported as “mixed-type noncompetitive mechanism”. The Ki on human TDP1 [1] (read-out: Kie (inhibition constant for TDP1 alone), mixed noncompetitive model) stood at 40.9 ± 14.1 µM. At human TDP1 [2], the “Recovery of the uninhibited control rate” value came to 90% and the “Reversibility of inhibition” value was “fully reversible”. As to `O=C(O)C1=CC(=C(c2ccc(O)c(C(=O)O)c2)c2ccc(O)c(C(=O)O)c2)C=CC1=O` [Aurintricarboxylic acid, reference compound], the “Recovery of the uninhibited control rate” value at human TDP1 [2] came out at 90%. In the case of `CC(=O)Oc1ccc2ccc(=O)oc2c1OC(C)=O` [Daphnetin diacetate], the IC50 on human TDP1 [3] was determined as 1.1 ± 0.2 µM. For `C[C@@]12CCC(=O)c3coc(c31)C(=O)c1cc3c(O)ccc(OS(=O)(=O)O)c3cc12.[Na+]` [Halenaquinol sulfate], the “Reversibility of inhibition” value at human TDP1 [2] was “irreversibly inhibited TDP1; also recorded: irreversibly inhibiting TDP1”. In addition, the IC50 against human TDP1 [3] (setting [4]) came out at 24 ± 1.1 µM. On to `C[C@@]12CCC(=O)c3coc(c31)C(=O)c1cc3c(cc12)C(=O)C=CC3=O` [Halenaquinone], for which the results for the “Reversibility of inhibition” value on human TDP1 [2] and on human TDP1 [2] (listed as Halenoquinone) were “irreversibly inhibited TDP1; also recorded: irreversibly inhibiting TDP1” and “irreversible inhibition”, respectively. Further, half-maximal inhibition against human TDP1 [3] (setting [4]) (IC50) required 26 ± 1 µM. `C[C@H](O)C#CC#CC#CC#CCCCCCCCC(=O)O` [Minquartynoic acid]: at human TDP1 [3], it took 52 ± 1 µM to reach half-maximal inhibition (IC50).

In turn, `C[C@@]12CCCc3coc(c31)C(=O)c1cc3c(cc12)C(=O)C=CC3=O` [Xestoquinone] returned an IC50 against human TDP1 [3] of 93 ± 1.1 µM.

On to `COC[C@H]1OC(=O)c2coc3c2[C@@]1(C)C1=C(C3=O)[C@@H]2CCC(=O)[C@@]2(C)C[C@H]1OC(C)=O` [wortmannin, reference compound], for which the “Inhibition of TDP1” value on human TDP1 [3] (concentrations up to 500 μM) is “unable to inhibit TDP1; also recorded: did not inhibit TDP1”.

The values are drawn from paper PMC7900901 (SLAS discovery : advancing life sciences R & D, 2017).
